In the first test the test system is HeLa. As to the kind of experiment: Cytotoxicity in human HeLa cells assessed as reduction in cell viability incubated for 72 hrs by SRB assay. Type of test: functional, cell-based.
Settings: not given
The method in brief: (§1)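 SRB assay of cell viability in human cancer lines (HeLa, KB, A549, U87, HepG2) and normal dermal fibroblasts (HDF). IC50 values are […] of three independent experiments.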
As a reminder, the IC50 is the point on the concentration scale where inhibition reaches its midpoint. On to `CC(C)(C)OC(=O)O[C@@H]1[C@@H](Cn2cc(CNc3ccn([C@@H]4O[C@H](CO)[C@@H](O)C4(F)F)c(=O)n3)nn2)O[C@@H](n2ccc(NC(=O)OCc3ccccc3)nc2=O)C1(F)F`, for which the 50% inhibitory concentration (IC50) was 3.12 µM.
On the same count and under the same terms, for `CC(C)(C)OC(=O)O[C@@H]1[C@@H](Cn2cc(COC(=O)Nc3ccn([C@@H]4O[C@H](CO)[C@@H](O)C4(F)F)c(=O)n3)nn2)O[C@@H](n2ccc(NC(=O)OCc3ccccc3)nc2=O)C1(F)F` the value was 0.97 µM; for `O=C(Nc1ccn([C@@H]2O[C@H](CO)[C@@H](O)C2(F)F)c(=O)n1)OCc1cn(C[C@H]2O[C@@H](n3cc(F)c(=O)[nH]c3=O)C[C@@H]2O)nn1`, 6.7 µM.
On the same count and under the same terms, the result for `CC(C)(C)OC(=O)O[C@@H]1[C@@H](Cn2cc(COC(=O)Nc3ccn([C@@H]4O[C@H](CO)[C@@H](O)C4(F)F)c(=O)n3)nn2)O[C@@H](n2ccc(N)nc2=O)C1(F)F` reads 2.01 µM.

The subject of a further test is KB. As to the kind of experiment: Cytotoxicity in human KB cells assessed as reduction in cell viability incubated for 72 hrs by SRB assay. It is filed as functional, cell-based.
Settings: not given
The method in brief: as §1
On the technique in general: The SRB assay estimates cell density from bound dye.
As for `CC(C)(C)OC(=O)O[C@@H]1[C@@H](Cn2cc(CNc3ccn([C@@H]4O[C@H](CO)[C@@H](O)C4(F)F)c(=O)n3)nn2)O[C@@H](n2ccc(NC(=O)OCc3ccccc3)nc2=O)C1(F)F`, the IC50 worked out at 3.09 µM.
Same read-out and setting: the result for `CC(C)(C)OC(=O)O[C@@H]1[C@@H](Cn2cc(COC(=O)Nc3ccn([C@@H]4O[C@H](CO)[C@@H](O)C4(F)F)c(=O)n3)nn2)O[C@@H](n2ccc(NC(=O)OCc3ccccc3)nc2=O)C1(F)F` reads 0.95 µM; that for `O=C(Nc1ccn([C@@H]2O[C@H](CO)[C@@H](O)C2(F)F)c(=O)n1)OCc1cn(C[C@H]2O[C@@H](n3cc(F)c(=O)[nH]c3=O)C[C@@H]2O)nn1`, 6.52 µM; that for `CC(C)(C)OC(=O)O[C@@H]1[C@@H](Cn2cc(COC(=O)Nc3ccn([C@@H]4O[C@H](CO)[C@@H](O)C4(F)F)c(=O)n3)nn2)O[C@@H](n2ccc(N)nc2=O)C1(F)F`, 2.12 µM.

A further test deals with A549. Put plainly: Cytotoxicity in human A549 cells assessed as reduction in cell viability incubated for 72 hrs by SRB assay. It is filed as functional, cell-based. The note with it: A549, 72 h. The procedure, abridged: as §1
Regarding `CC(C)(C)OC(=O)O[C@@H]1[C@@H](Cn2cc(CNc3ccn([C@@H]4O[C@H](CO)[C@@H](O)C4(F)F)c(=O)n3)nn2)O[C@@H](n2ccc(NC(=O)OCc3ccccc3)nc2=O)C1(F)F`, the IC50 was 3.24 µM.
As for `CC(C)(C)OC(=O)O[C@@H]1[C@@H](Cn2cc(COC(=O)Nc3ccn([C@@H]4O[C@H](CO)[C@@H](O)C4(F)F)c(=O)n3)nn2)O[C@@H](n2ccc(NC(=O)OCc3ccccc3)nc2=O)C1(F)F`, the half-maximal inhibitory concentration (IC50) was 0.83 µM.
Take `O=C(Nc1ccn([C@@H]2O[C@H](CO)[C@@H](O)C2(F)F)c(=O)n1)OCc1cn(C[C@H]2O[C@@H](n3cc(F)c(=O)[nH]c3=O)C[C@@H]2O)nn1`: the half-inhibitory concentration (IC50) stood at 8.01 µM.
`CC(C)(C)OC(=O)O[C@@H]1[C@@H](Cn2cc(COC(=O)Nc3ccn([C@@H]4O[C@H](CO)[C@@H](O)C4(F)F)c(=O)n3)nn2)O[C@@H](n2ccc(N)nc2=O)C1(F)F`: the IC50 was determined as 2.17 µM.

Another test has as its system U-87 MG. As to the kind of experiment: Cytotoxicity in human U87 cells assessed as reduction in cell viability incubated for 72 hrs by SRB assay. Type of test: functional, cell-based, U-87MG ATCC.
Settings: not given
The method in brief: as §1
For `CC(C)(C)OC(=O)O[C@@H]1[C@@H](Cn2cc(CNc3ccn([C@@H]4O[C@H](CO)[C@@H](O)C4(F)F)c(=O)n3)nn2)O[C@@H](n2ccc(NC(=O)OCc3ccccc3)nc2=O)C1(F)F`, the half-maximal inhibitory concentration (IC50) worked out at 3.81 µM.
Take `CC(C)(C)OC(=O)O[C@@H]1[C@@H](Cn2cc(COC(=O)Nc3ccn([C@@H]4O[C@H](CO)[C@@H](O)C4(F)F)c(=O)n3)nn2)O[C@@H](n2ccc(NC(=O)OCc3ccccc3)nc2=O)C1(F)F`: the IC50 came out at 1.09 µM.
As for `O=C(Nc1ccn([C@@H]2O[C@H](CO)[C@@H](O)C2(F)F)c(=O)n1)OCc1cn(C[C@H]2O[C@@H](n3cc(F)c(=O)[nH]c3=O)C[C@@H]2O)nn1`, the IC50 was found to be 7.56 µM.
Take `CC(C)(C)OC(=O)O[C@@H]1[C@@H](Cn2cc(COC(=O)Nc3ccn([C@@H]4O[C@H](CO)[C@@H](O)C4(F)F)c(=O)n3)nn2)O[C@@H](n2ccc(N)nc2=O)C1(F)F`: the concentration for half-maximal inhibition (IC50) was 2.21 µM.

The subject of another test is HepG2. As to the kind of experiment: Cytotoxicity in human HepG2 cells assessed as reduction in cell viability incubated for 72 hrs by SRB assay. Type of test: functional, cell-based. The note with it: HepG2, 72 h. The method in brief: as §1
Take `CC(C)(C)OC(=O)O[C@@H]1[C@@H](Cn2cc(CNc3ccn([C@@H]4O[C@H](CO)[C@@H](O)C4(F)F)c(=O)n3)nn2)O[C@@H](n2ccc(NC(=O)OCc3ccccc3)nc2=O)C1(F)F`: the IC50 worked out at 3.93 µM.
On the same count and under the same terms, for `CC(C)(C)OC(=O)O[C@@H]1[C@@H](Cn2cc(COC(=O)Nc3ccn([C@@H]4O[C@H](CO)[C@@H](O)C4(F)F)c(=O)n3)nn2)O[C@@H](n2ccc(NC(=O)OCc3ccccc3)nc2=O)C1(F)F` the value was 1.01 µM; for `O=C(Nc1ccn([C@@H]2O[C@H](CO)[C@@H](O)C2(F)F)c(=O)n1)OCc1cn(C[C@H]2O[C@@H](n3cc(F)c(=O)[nH]c3=O)C[C@@H]2O)nn1`, 7.66 µM; for `CC(C)(C)OC(=O)O[C@@H]1[C@@H](Cn2cc(COC(=O)Nc3ccn([C@@H]4O[C@H](CO)[C@@H](O)C4(F)F)c(=O)n3)nn2)O[C@@H](n2ccc(N)nc2=O)C1(F)F`, 2.34 µM.

The next test concerns NHDF. As to the kind of experiment: Cytotoxicity in human NHDF cells assessed as reduction in cell viability incubated for 72 hrs by SRB assay. It is filed as cell-based.
Settings: not given
The method in brief:
as §1
As for `CC(C)(C)OC(=O)O[C@@H]1[C@@H](Cn2cc(CNc3ccn([C@@H]4O[C@H](CO)[C@@H](O)C4(F)F)c(=O)n3)nn2)O[C@@H](n2ccc(NC(=O)OCc3ccccc3)nc2=O)C1(F)F`, the concentration for half-maximal inhibition (IC50) stood at 8.12 µM.
For the molecule `CC(C)(C)OC(=O)O[C@@H]1[C@@H](Cn2cc(COC(=O)Nc3ccn([C@@H]4O[C@H](CO)[C@@H](O)C4(F)F)c(=O)n3)nn2)O[C@@H](n2ccc(NC(=O)OCc3ccccc3)nc2=O)C1(F)F`, the IC50 came to 4.69 µM.
As for `O=C(Nc1ccn([C@@H]2O[C@H](CO)[C@@H](O)C2(F)F)c(=O)n1)OCc1cn(C[C@H]2O[C@@H](n3cc(F)c(=O)[nH]c3=O)C[C@@H]2O)nn1`, the IC50 turned out to be 10.2 µM.
On the same count and under the same terms, the result for `CC(C)(C)OC(=O)O[C@@H]1[C@@H](Cn2cc(COC(=O)Nc3ccn([C@@H]4O[C@H](CO)[C@@H](O)C4(F)F)c(=O)n3)nn2)O[C@@H](n2ccc(N)nc2=O)C1(F)F` reads 8.81 µM.

System in the next test: not listed separately
As to the kind of experiment: Selectivity index, ratio of IC50 for cytotoxicity in human NHDF cells to IC50 for cytotoxicity in human HeLa cells.
Settings: not given
The method in brief: (§2)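 Selectivity index is the IC50 in normal HDF fibroblasts divided by the IC50 in the given cancer line.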
Turning to `CC(C)(C)OC(=O)O[C@@H]1[C@@H](Cn2cc(CNc3ccn([C@@H]4O[C@H](CO)[C@@H](O)C4(F)F)c(=O)n3)nn2)O[C@@H](n2ccc(NC(=O)OCc3ccccc3)nc2=O)C1(F)F`, the “Ratio IC50” value was determined as 2.6.
For `CC(C)(C)OC(=O)O[C@@H]1[C@@H](Cn2cc(COC(=O)Nc3ccn([C@@H]4O[C@H](CO)[C@@H](O)C4(F)F)c(=O)n3)nn2)O[C@@H](n2ccc(NC(=O)OCc3ccccc3)nc2=O)C1(F)F`, the “Ratio IC50” value amounted to 4.83.
The same measure, in the same setting: the result for `CC(C)(C)OC(=O)O[C@@H]1[C@@H](Cn2cc(COC(=O)Nc3ccn([C@@H]4O[C@H](CO)[C@@H](O)C4(F)F)c(=O)n3)nn2)O[C@@H](n2ccc(N)nc2=O)C1(F)F` reads 4.38.

System in a further test: not listed separately
As to the kind of experiment: Selectivity index, ratio of IC50 for cytotoxicity in human NHDF cells to IC50 for cytotoxicity in human KB cells.
Settings: not given
The method in brief: as §2
Regarding `CC(C)(C)OC(=O)O[C@@H]1[C@@H](Cn2cc(CNc3ccn([C@@H]4O[C@H](CO)[C@@H](O)C4(F)F)c(=O)n3)nn2)O[C@@H](n2ccc(NC(=O)OCc3ccccc3)nc2=O)C1(F)F`, the “Ratio IC50” value is reported as 2.63.
Consider `CC(C)(C)OC(=O)O[C@@H]1[C@@H](Cn2cc(COC(=O)Nc3ccn([C@@H]4O[C@H](CO)[C@@H](O)C4(F)F)c(=O)n3)nn2)O[C@@H](n2ccc(NC(=O)OCc3ccccc3)nc2=O)C1(F)F`, for which the “Ratio IC50” value came out at 4.94.
For `CC(C)(C)OC(=O)O[C@@H]1[C@@H](Cn2cc(COC(=O)Nc3ccn([C@@H]4O[C@H](CO)[C@@H](O)C4(F)F)c(=O)n3)nn2)O[C@@H](n2ccc(N)nc2=O)C1(F)F`, the “Ratio IC50” value was determined as 4.16.

System in the next test: not listed separately
Put plainly: Selectivity index, ratio of IC50 for cytotoxicity in human NHDF cells to IC50 for cytotoxicity in human A549 cells.
Settings: not given
The method in brief:
as §2
In the case of `CC(C)(C)OC(=O)O[C@@H]1[C@@H](Cn2cc(CNc3ccn([C@@H]4O[C@H](CO)[C@@H](O)C4(F)F)c(=O)n3)nn2)O[C@@H](n2ccc(NC(=O)OCc3ccccc3)nc2=O)C1(F)F`, the “Ratio IC50” value is 2.51.
The same measure, in the same setting: the result for `CC(C)(C)OC(=O)O[C@@H]1[C@@H](Cn2cc(COC(=O)Nc3ccn([C@@H]4O[C@H](CO)[C@@H](O)C4(F)F)c(=O)n3)nn2)O[C@@H](n2ccc(NC(=O)OCc3ccccc3)nc2=O)C1(F)F` reads 5.65; that for `CC(C)(C)OC(=O)O[C@@H]1[C@@H](Cn2cc(COC(=O)Nc3ccn([C@@H]4O[C@H](CO)[C@@H](O)C4(F)F)c(=O)n3)nn2)O[C@@H](n2ccc(N)nc2=O)C1(F)F`, 4.06.

System in a further test: not listed separately
As to the kind of experiment: Selectivity index, ratio of IC50 for cytotoxicity in human NHDF cells to IC50 for cytotoxicity in human U87 cells.
Settings: not given
The procedure, abridged:
as §2
For the molecule `CC(C)(C)OC(=O)O[C@@H]1[C@@H](Cn2cc(CNc3ccn([C@@H]4O[C@H](CO)[C@@H](O)C4(F)F)c(=O)n3)nn2)O[C@@H](n2ccc(NC(=O)OCc3ccccc3)nc2=O)C1(F)F`, the “Ratio IC50” value worked out at 2.13.
The same measure, in the same setting: the result for `CC(C)(C)OC(=O)O[C@@H]1[C@@H](Cn2cc(COC(=O)Nc3ccn([C@@H]4O[C@H](CO)[C@@H](O)C4(F)F)c(=O)n3)nn2)O[C@@H](n2ccc(NC(=O)OCc3ccccc3)nc2=O)C1(F)F` reads 4.3; that for `CC(C)(C)OC(=O)O[C@@H]1[C@@H](Cn2cc(COC(=O)Nc3ccn([C@@H]4O[C@H](CO)[C@@H](O)C4(F)F)c(=O)n3)nn2)O[C@@H](n2ccc(N)nc2=O)C1(F)F`, 3.99.

System in the next test: not listed separately
Put plainly: Selectivity index, ratio of IC50 for cytotoxicity in human NHDF cells to IC50 for cytotoxicity in human HepG2 cells.
Settings: not given
The method in brief:
as §2
Take `CC(C)(C)OC(=O)O[C@@H]1[C@@H](Cn2cc(CNc3ccn([C@@H]4O[C@H](CO)[C@@H](O)C4(F)F)c(=O)n3)nn2)O[C@@H](n2ccc(NC(=O)OCc3ccccc3)nc2=O)C1(F)F`: the “Ratio IC50” value came out at 2.07.
Still for that read-out and setting: the result for `CC(C)(C)OC(=O)O[C@@H]1[C@@H](Cn2cc(COC(=O)Nc3ccn([C@@H]4O[C@H](CO)[C@@H](O)C4(F)F)c(=O)n3)nn2)O[C@@H](n2ccc(NC(=O)OCc3ccccc3)nc2=O)C1(F)F` reads 4.64; that for `CC(C)(C)OC(=O)O[C@@H]1[C@@H](Cn2cc(COC(=O)Nc3ccn([C@@H]4O[C@H](CO)[C@@H](O)C4(F)F)c(=O)n3)nn2)O[C@@H](n2ccc(N)nc2=O)C1(F)F`, 3.77.
